ChEMBL document CHEMBL3875192, “Synthesis and binding monitoring of a new nanomolar PAMAM-based matrix metalloproteinases inhibitor (MMPIs)” (Bioorg Med Chem, 2017)
The source made the active and inactive calls. The calls are words filed in the database; no cut-off is given here.

Legend:
Collagenase 3 = Collagenase 3 (Homo sapiens, UniProt P45452); experiment: Inhibition of MMP-13 (unknown origin) assessed as inhibition of hydrolysis of Mca-Pro-Leu-Gly-Leu-Dpa-Ala-Arg-NH2 substrate by fluorimetric assay
[1] = target: T1, Macrophage metalloelastase (Homo sapiens, UniProt P39900); experiment: Binding affinity to 15N-enriched MMP-12 catalytic domain (unknown origin) at 0.2 mM by 2D 1H-15N HSQC NMR spectroscopy
Method in brief: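 Ligand was added from a DMSO-d₆ solution to a final 0.2 mM with 1% DMSO-d₆. Amide NH resonances were followed by sensitivity-enhanced 2D ¹H-¹⁵N HSQC, and spectral changes were the binding read-out.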
Target sequence in this assay (P39900 106-470 limits assumed): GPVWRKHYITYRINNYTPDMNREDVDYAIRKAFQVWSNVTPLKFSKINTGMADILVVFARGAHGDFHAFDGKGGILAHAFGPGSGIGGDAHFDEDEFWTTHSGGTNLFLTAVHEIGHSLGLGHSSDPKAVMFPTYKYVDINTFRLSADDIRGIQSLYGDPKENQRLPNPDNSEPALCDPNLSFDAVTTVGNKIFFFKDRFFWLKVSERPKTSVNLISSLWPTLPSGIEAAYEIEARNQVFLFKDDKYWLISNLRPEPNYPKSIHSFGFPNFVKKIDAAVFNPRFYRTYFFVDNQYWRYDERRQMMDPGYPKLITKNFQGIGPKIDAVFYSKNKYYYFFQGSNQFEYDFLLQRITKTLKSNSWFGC

Interstitial collagenase = target: T2, Interstitial collagenase (Homo sapiens, UniProt P03956); experiment: Inhibition of MMP-1 (unknown origin) assessed as inhibition of hydrolysis of Mca-Pro-Leu-Gly-Leu-Dpa-Ala-Arg-NH2 substrate by fluorimetric assay
T2 sequence (P03956 whole entry): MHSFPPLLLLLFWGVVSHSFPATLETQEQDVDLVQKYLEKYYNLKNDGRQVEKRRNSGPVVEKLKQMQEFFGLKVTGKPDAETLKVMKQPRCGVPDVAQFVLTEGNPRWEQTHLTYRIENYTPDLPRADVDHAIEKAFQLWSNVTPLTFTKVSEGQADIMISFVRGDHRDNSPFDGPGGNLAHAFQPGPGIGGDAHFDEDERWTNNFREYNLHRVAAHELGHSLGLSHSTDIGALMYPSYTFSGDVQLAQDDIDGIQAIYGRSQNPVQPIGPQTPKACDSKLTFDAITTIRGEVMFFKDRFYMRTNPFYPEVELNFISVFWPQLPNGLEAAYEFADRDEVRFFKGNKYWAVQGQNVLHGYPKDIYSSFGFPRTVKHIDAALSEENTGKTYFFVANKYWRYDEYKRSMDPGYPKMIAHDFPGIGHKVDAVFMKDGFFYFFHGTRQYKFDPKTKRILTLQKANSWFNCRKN

[2] = target: T1, Macrophage metalloelastase; experiment: Inhibition of MMP-12 catalytic domain (unknown origin) assessed as inhibition of hydrolysis of Mca-Pro-Leu-Gly-Leu-Dpa-Ala-Arg-NH2 substrate by fluorimetric assay
Target sequence in this assay (P39900 whole entry, the tested form may be a part): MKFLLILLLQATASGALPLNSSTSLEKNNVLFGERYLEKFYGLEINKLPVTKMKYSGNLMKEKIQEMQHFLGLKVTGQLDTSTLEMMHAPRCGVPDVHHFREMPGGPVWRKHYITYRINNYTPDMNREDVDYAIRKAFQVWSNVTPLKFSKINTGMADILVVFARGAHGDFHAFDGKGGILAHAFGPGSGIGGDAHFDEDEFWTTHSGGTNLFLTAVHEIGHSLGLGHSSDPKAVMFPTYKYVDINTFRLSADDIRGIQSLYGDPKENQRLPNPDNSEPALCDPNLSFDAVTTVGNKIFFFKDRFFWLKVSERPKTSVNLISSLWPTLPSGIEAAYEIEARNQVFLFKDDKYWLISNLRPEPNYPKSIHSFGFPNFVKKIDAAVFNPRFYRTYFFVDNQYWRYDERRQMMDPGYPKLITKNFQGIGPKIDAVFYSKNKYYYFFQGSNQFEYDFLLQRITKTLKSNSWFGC

[3] = target: 72 kDa type IV collagenase (Homo sapiens, UniProt P08253); experiment: Inhibition of MMP-2 (unknown origin) assessed as inhibition of hydrolysis of Mca-Pro-Leu-Gly-Leu-Dpa-Ala-Arg-NH2 substrate by fluorimetric assay
Sequence of 72 kDa type IV collagenase (P08253 whole entry, the tested form may be a part): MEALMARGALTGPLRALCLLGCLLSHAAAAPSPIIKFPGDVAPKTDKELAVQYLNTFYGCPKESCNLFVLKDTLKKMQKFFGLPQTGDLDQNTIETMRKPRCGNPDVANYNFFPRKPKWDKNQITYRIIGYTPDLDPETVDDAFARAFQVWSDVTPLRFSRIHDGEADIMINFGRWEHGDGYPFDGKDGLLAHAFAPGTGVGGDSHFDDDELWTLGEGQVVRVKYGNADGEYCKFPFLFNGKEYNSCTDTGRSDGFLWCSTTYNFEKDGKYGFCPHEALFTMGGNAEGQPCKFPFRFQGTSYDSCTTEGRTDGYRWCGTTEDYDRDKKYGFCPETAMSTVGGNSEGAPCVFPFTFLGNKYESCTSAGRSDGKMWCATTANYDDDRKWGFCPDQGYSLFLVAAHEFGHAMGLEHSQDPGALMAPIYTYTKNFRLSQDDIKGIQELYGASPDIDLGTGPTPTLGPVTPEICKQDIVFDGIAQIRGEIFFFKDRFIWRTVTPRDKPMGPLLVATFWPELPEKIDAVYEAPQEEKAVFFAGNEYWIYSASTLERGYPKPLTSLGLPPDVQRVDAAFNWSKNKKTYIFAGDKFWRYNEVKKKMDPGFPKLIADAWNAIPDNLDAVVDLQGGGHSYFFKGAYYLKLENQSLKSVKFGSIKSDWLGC

[4] = target: T3, Matrix metalloproteinase-9 (Homo sapiens, UniProt P14780); experiment: Inhibition of human recombinant MMP-9 catalytic domain (112 to 445 residues) expressed in Escherichia coli assessed as inhibition of hydrolysis of Mca-Pro-Leu-Gly-Leu-Dpa-Ala-Arg-NH2 substrate by fluorimetric assay
T3 sequence (P14780 whole entry, the tested form may be a part): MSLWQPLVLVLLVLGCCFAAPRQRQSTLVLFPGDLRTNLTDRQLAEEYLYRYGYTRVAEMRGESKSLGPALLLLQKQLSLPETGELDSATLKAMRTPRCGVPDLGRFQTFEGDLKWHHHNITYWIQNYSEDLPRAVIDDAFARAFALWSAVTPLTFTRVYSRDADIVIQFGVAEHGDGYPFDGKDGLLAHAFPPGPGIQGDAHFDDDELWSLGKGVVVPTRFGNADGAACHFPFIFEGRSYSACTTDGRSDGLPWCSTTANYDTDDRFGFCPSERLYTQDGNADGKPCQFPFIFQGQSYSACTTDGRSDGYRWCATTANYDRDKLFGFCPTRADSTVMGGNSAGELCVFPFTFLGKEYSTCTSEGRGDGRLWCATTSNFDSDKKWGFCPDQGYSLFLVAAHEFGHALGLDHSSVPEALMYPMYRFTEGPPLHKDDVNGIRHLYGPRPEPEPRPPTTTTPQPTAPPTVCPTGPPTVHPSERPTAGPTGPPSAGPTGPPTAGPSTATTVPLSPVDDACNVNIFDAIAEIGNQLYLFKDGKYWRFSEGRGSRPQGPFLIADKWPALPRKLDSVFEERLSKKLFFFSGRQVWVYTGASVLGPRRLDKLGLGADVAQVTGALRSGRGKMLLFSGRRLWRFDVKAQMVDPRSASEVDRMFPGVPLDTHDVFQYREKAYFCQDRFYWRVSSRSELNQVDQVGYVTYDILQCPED
Method in brief: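 Inhibition constant toward MMP-9 was determined fluorimetrically by monitoring hydrolysis of the quenched peptide substrate Mca-Pro-Leu-Gly-Leu-Dpa-Ala-Arg-NH₂.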

Matrilysin = target: T4, Matrilysin (Homo sapiens, UniProt P09237); experiment: Inhibition of MMP-7 (unknown origin) assessed as inhibition of hydrolysis of Mca-Pro-Leu-Gly-Leu-Dpa-Ala-Arg-NH2 substrate by fluorimetric assay
T4 sequence (P09237 whole entry): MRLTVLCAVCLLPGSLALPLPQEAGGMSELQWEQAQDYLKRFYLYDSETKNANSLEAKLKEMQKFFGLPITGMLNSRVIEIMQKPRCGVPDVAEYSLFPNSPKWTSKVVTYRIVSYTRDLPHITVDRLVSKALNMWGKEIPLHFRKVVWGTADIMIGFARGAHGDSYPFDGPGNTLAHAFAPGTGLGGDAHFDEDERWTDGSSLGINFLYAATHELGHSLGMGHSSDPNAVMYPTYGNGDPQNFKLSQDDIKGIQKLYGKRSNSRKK

[5] = target: T1, Macrophage metalloelastase; experiment: Binding affinity to MMP-12 catalytic domain (unknown origin) assessed as hydrodynamic radius by dynamic light scattering method
Method in brief: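 Samples in glass tubes sat in a thermostatic cell filled with decahydronaphthalene for refractive-index matching. Cumulant fitting of the light-scattering data gave the diffusion coefficient of the complexes, and the average hydrodynamic radius came from the Stokes–Einstein relation assuming spherical particles.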
Target sequence in this assay (P39900 106-470 limits assumed): as the sequence (P39900 106-470 limits assumed) above

[6] = target: T3, Matrix metalloproteinase-9; experiment: Inhibition of MMP-9 catalytic domain (unknown origin)

Ki (Collagenase 3)	Activity [1]	Ki (Interstitial collagenase)	Ki [2]	Ki [3]	Ki [4]	Ki (Matrilysin)	Activity [5]	Ki [6]	SMILES
57.5 nM	Active	143 nM	23 nM	15.9 nM	18 nM	3760 nM	3 nm	–	COc1ccc(S(=O)(=O)N(CCCCCNC(=O)CCCCC(=O)NCCNC(=O)CCN(CCNC(=O)OC(C)(C)C)CCC(=O)NCCNC(=O)CCCCC(=O)NCCCCCN([C@H](CO)C(=O)NO)S(=O)(=O)c2ccc(OC)cc2)[C@H](CO)C(=O)NO)cc1
–	–	–	–	–	–	–	2.1 nm	–	COc1ccc(S(=O)(=O)N(CC(=O)NO)CC(C)C)cc1
–	–	–	–	–	–	–	–	289 nM	COc1ccc(S(=O)(=O)N(CCNC(=O)CCCCC(=O)NCCNC(=O)CCN(CCNC(=O)OC(C)(C)C)CCC(=O)NCCNC(=O)CCCCC(=O)NCCN([C@H](CO)C(=O)NO)S(=O)(=O)c2ccc(OC)cc2)[C@H](CO)C(=O)NO)cc1
